Laboratory results as given in the EternaBench riboswitch data.

System: MS2 coat protein
Experiment: apparent Kd, MS2 coat protein; higher = weaker binding; RNA-MaP array; FMN 200 µM where present
Method in brief: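 The apparent Kd is the median of filtered binding-curve fits, one per cluster, to green signal normalised to red-channel RNA signal and control-cluster median Fmax. The clusters were on Illumina sequencing chips, and stalled E. coli RNA polymerase had transcribed the designs on them. Titration used SNAP-549-labelled MS2 coat protein from 0.7 or 1.5 nM, doubling to 3 µM, without and then with constant ligand, in 100 mM Tris-HCl pH 7.5, 80 mM KCl, 4 mM MgCl2, BSA, DTT, yeast tRNA and Tween-20.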

[1] = designed as: OFF switch for flavin mononucleotide, no ligand
[2] = ligand present: flavin mononucleotide, designed as: OFF switch for flavin mononucleotide
[3] = designed as: ON switch for flavin mononucleotide, no ligand
[4] = ligand present: flavin mononucleotide, designed as: ON switch for flavin mononucleotide

Row | Sequence | apparent Kd [1] | apparent Kd [2] | apparent Kd [3] | apparent Kd [4]
1 | AAAUUUAACGAAGGAUAUGGUUACAUGAGGAUCACCCAUGUAAUGGUUGUGAUAUUGAUUAAGUUCCAGAAGGUCGUAUACAUA | 97.8 nM | 279 nM | – | –
2 | UUGUUGUAUGUAGGAUAUGCGUGUUAUUAUUAUGCAGAAGGACAUGAGGAUCACCCAUGUAUAUUAUUAUUAUAUGUUAUAUAU | 25 nM | 23.9 nM | – | –
3 | GUGCAAUGAGGAUAUACGUUGGUGGGCAUCUGUGUGCUCCUACAUGAGGAUCACCCAUGUAGAAGGCAUGUCAC | 12.5 nM | 15.8 nM | – | –
4 | GCAGGUCGAGGAUAUACAUGAGGAUCACCCAUGUAGAUCAACCAGCGAUAGCUGGAAUGUAGAAGGUGACCUGC | 15.7 nM | 29.4 nM | – | –
5 | GCGUGGAUAGCAGGAUAUAUGUUUCCUACAUGAGGAUCACCCAUGUAGGUGAUCAGCCGAGAAAAGUAGAAGGGCUAUCCAUGC | – | – | 16 nM | 13.4 nM
6 | UGAGCCUCGUGAGGAUAUACAUGAGGAUCACCCAUGUAAUAAAGUGAACGGAGGAAACUCCGAAUGUAGAAGGCACGAGGCUCA | 47.9 nM | 443 nM | – | –
7 | GUCAGCUGGUGAGGAUAUACAACACUGCUUCGGCAGUGUAUUAAGAUCACAUGAGGAUCACCCAUGUAGAAGGCACGAGCUGAU | 13.1 nM | 207 nM | – | –
8 | UGCUAGUCAGGAUAUACGAACAUGUCAAAAGACGUGAAGGGACAUGAGGAUCACCCAUGUAGAAGGGACUAGCU | 38.4 nM | 129 nM | – | –
9 | AAAAAACAUGAGGAUCACCCAUGUCAGGAUAUCCGAAAAAAAAAAAAAAAAAAAAAAAGGAGAAGGGACAAAAA | 100 nM | 83.8 nM | – | –
10 | UAUGUAUUCGUAGGAUAUCCGUUGAGACCGUGUGGAGAAGGACGAACAUGAGGAUCACCCAUGUGUCAUGGUGUAGACAAUUUU | 65.5 nM | 220 nM | – | –
11 | UAUUUUAACUAAGGAUAUCUAUAUUAUUUUGAAACAUGAGGAUCACCCAUGUUCAUGGGAUUAUAGGAGAAGGUAGAUGAAUAA | – | – | 14.6 nM | 9.54 nM
12 | AGGAGGUCAGGAUAUGCUGCUCGUCACUUGCGUGAUGAGUAGCAGAAGGGACAUGAGGAUCACCCAUGUAAAAA | 52.6 nM | 88.7 nM | – | –
13 | CCGGAAGUACAGGAUAUCGUAUCGGAAACGAUACGAGAAGGGUAUACAUGAGGAUCACCCAUGUGUCCUACCGG | 28.7 nM | 27.9 nM | – | –
14 | GAAGCGCUGGAGAAGGGUGAUCAAGUUAUAAACGUGUACAUGAGGAUCACCCAUGUCAGGGAAUCGCAGGAUAUCCAGCUGAAC | – | – | 315 nM | 42.9 nM
15 | ACGGAACAUGAGGAUCACCCAUGUAUCUGAGAUAUGGUCUCGCAGGAUAUUCAGAGAAGCCAAUCGGAGAAGGGUGACACCAAA | – | – | 36.6 nM | 19.6 nM
16 | GGUACCAUCACAGGAUAUGCUUUCCUUUGGGAAGCAGAAGGGUGUAACAUGAGGAUCACCCAUGUGGUGCCAGGGCGCGAGCCC | – | – | 182 nM | 16.8 nM
17 | CAGGUAGACUGAGGAUAUACAAAAGACCUAGUCUAUCUAGGUCAAAUCACAUGAGGAUCACCCAUGUAGAAGGCAGUCUGCCUG | 16.8 nM | 27.3 nM | – | –
18 | AAAUAAAUGUAAGGAUAUCGGUUUCAGAGAACGCGAGAAGGUACAUGAGGAUCACCCAUGUUCCGUUGGGUUAACUUGAUCGCC | 7.14 nM | 13.6 nM | – | –
19 | UGUCGGAGCAAAGGAUAUUACAUGAGGAUCACCCAUGUAUGAACCAAUAGCUGGAAACAGCAAUGUAAGAAGGCUGCUCCGACA | 4.79 nM | 5.81 nM | – | –
20 | UGUGGGUCCGUUAGGAUAUUUACAGGCAUGCCUGUAAAGAAGGAACAUGAGGAUCACCCAUGUUUGACAAAUUU | 16.9 nM | 39.8 nM | – | –
21 | UGUUGUUCAGGAUAUGGUGUGUUAUACAUGAGGAUCACCCAUGUGGGUCCUGAUUUGGCGUCAGAAGGGAAUGUUG | 486 nM | 406 nM | – | –
22 | UGCGUGGUCACAGGAUAUGCAGGAUGAACUUUAGCAGAAGGGUGAUCAAUCAGCUCAAAACCACAUGAGGAUCACCCAUGUCUA | – | – | 31.9 nM | 92.9 nM
23 | UGUGCGUAUGUGAGGAUAUGCUGGUCCUUGGAUCGGCAGAAGGCACAUGAGGAUCACCCAUGUGGUGUCGUUCG | 239 nM | 24 nM | – | –
24 | UCGUUUAUACAAGGAUAUCAAUUAUAGCUAAAUUUAACAUGAGGAUCACCCAUGUAACUAUGGAGUGAGAAGGUGUAAUGACUU | – | – | 401 nM | 251 nM
25 | GAUGCGAAUGUGAGGAUAUCGGAGUAUUUAAACUCUGAGAAGGCACAUGAGGAUCACCCAUGUCCGUGCGUCUA | 506 nM | 130 nM | – | –
26 | GGUCGUCACAUGAACAUGAGGAUCACCCAUGUAAAUUCUCAUGAGGAUAUGGAUCCUAAUUGGAUCCAGAAGGCGUGGACGACC | – | – | 953 nM | 457 nM
27 | CACUCAGGCACAUGAGGAUCACCCAUGUCCCGGAAGCCGAGACAGGAUAUGUGCCUCGAAUGUGCACAGAAGGGUCUACUAUAU | – | – | 226 nM | 180 nM
28 | GCGUUCUUGUAGAAGGUACAAGAAAACUAUUAUUAACACAUGAAACAUGAGGAUCACCCAUGUAGUAAGGAUAUACAUGAACGC | – | – | 10.1 nM | 7.18 nM

Row | Sequence | apparent Kd [1] | apparent Kd [2] | apparent Kd [3] | apparent Kd [4]
29 | CCUCCCUGAGGAUAUCCACCCUCAUACAUGAGGAUCACCCAUGUUCAUCCCUGAGUACCCGGAGAAGGCAGAUUUC | 168 nM | 148 nM | – | –
30 | ACAUGAGGAUCACCCAUGUACAUGGGUUUAAUUGUGUGUUACUAGGAUAUGUAUUUGAAUUUACAACAGAAGGAGUAUUACUGU | 621 nM | 179 nM | – | –
31 | CAGCGCUGUCGAGAGGAUAUGCGGUGAUGGACAUGAGGAUCACCCAUGUUAGCGACAGCAUCACGGCAGAAGGCUCUACCCGCUG | – | – | 13.2 nM | 12.8 nM
32 | AGUAAGAUGCAGAAGGUGUUAGCUAGAGCUACGACAUGAGGAUCACCCAUGUACUAGAAAACGUACAAGGAUAUGCAUCUUACA | – | – | 7.36 nM | 5.98 nM
33 | UUGCAGUGCGGGUAGGAUAUGUAGGGUGGUACAUGAGGAUCACCCAUGUGUCCACCCUUCUUCCGGCAGAAGGGCCUGUCACUGC | – | – | 15.2 nM | 13.5 nM
34 | CAGCGGGUCUUCAGGGUAAUGAACAUGAGGAUCACCCAUGUGCAGGAUAUGACGGAUCCGCACCGUCAGAAGGGCACUAAGUGA | 26.7 nM | 32.5 nM | – | –
35 | GUCAGCUCGUGAGGAUAUACAACACUGCUUCGGCAGCGUAUUAAGAUCACAUGAGGAUCACCCAUGUAGAAGGCACGAGCUGAU | 11.7 nM | 206 nM | – | –
36 | CGUUAUAACGAGAAGGCUGUCUGCAGUCCAGACGGAGGAUAUCGAGAAGACAUGAGGAUCACCCAUGUACGCUGGUGUCUUCAU | 25.4 nM | 189 nM | – | –
37 | AUCAGCUCGUCAGGAUAUACGUCACUGCGUCAGCAGUGUGGUAAGAUCACAUGAGGAUCACCCAUGUAGAAGGGAAGAGCUGAU | 15.1 nM | 232 nM | – | –
38 | CAUUAAUUGAUUAUUGUAUUUAUACAGGAUAUGUAACAUGAGGAUCACCCAUGUAUACAUGGGAAACAGAAGGGUAUUUAUAGA | 31.9 nM | 25.6 nM | – | –
39 | UGCUGGCAAGGAUAUACUCGGGAUGCUAGUCGCGCGGUUGCACAUGAGGAUCACCCAUGUAGAAGGUGUCUGUG | 195 nM | 160 nM | – | –
40 | AACAAAGACACAGGAUAUCCACAAAUACAUGAGGAUCACCCAUGUUCGAAAGGAGAAGGGUGGCACCGGUACAAUCUGGUUAUC | – | – | 275 nM | 89.3 nM
41 | GGACCGUCCAGAGUUGGCGGUCGGCAGGAUAUGACAUGAGGAUCACCCAUGUGAACUCCAUUGGGUCAGAAGGGCCACGACGAU | 25.2 nM | 94.7 nM | – | –
42 | AAGGCACCUGAGAAGGGUACAUGAGGAUCACCCAUGUGGCUAUUUGUGCGUCGUUGACCAAGUGUACAGGAUAUUAGGGAACGU | 98 nM | 32.4 nM | – | –
43 | AAGUCUGGAUGAGGAUAUCAGCUGUAACUGACGUCGACAUGAGGAUCACCCAUGUUGCUAUAGGGUGAGAAGGCAUUUGGGCAA | – | – | 106 nM | 28.6 nM
44 | AAAUAGAUCCGAGGAUAUACAAUCCGGAAACGGUACAUGAGGAUCACCCAUGUAGAAGGCGGAUCUACAGGUACUAAAGUAAAA | 10.8 nM | 10.8 nM | – | –
45 | CUGAGCAAUCAAGGAUAUCACGUCGAUUAGACGUGAGAAGGUGAUCAUCACAUGAGGAUCACCCAUGUGUUACAUGGAGCUCAG | – | – | 1170 nM | 218 nM
46 | UGCUGACAAGGAUAUACUCGGGAUGCUAGUCGCGCAGUUGCACAUGAGGAUCACCCAUGUAGAAGGUGUCAGUA | 169 nM | 210 nM | – | –
47 | UCAGGCUUCGAGAAGGACAUGAGGAUCACCCAUGUUAAUAUGUAGCAGCCGUGAGGCUGCAUCAUGUAGGAUAUCGGAGUCUGC | 7.02 nM | 18.7 nM | – | –
48 | GCUAGUAUUGCAGGAUAUUGUAAAUUAUUAUUUCAAGAAGGGCAUUACAUGAGGAUCACCCAUGUCAUCCUUUGGAAUACUAGC | 6.19 nM | 6.51 nM | – | –
49 | GGACAUUUACAGAAGGGCAAGUUAGAUCGUGGAUAACACGAUCUGACUUGCAGGAUAUGUUGAACAUGAGGAUCACCCAUGUCC | – | – | 12.9 nM | 10.8 nM
50 | AAUUAACUCACAGGAUAUAGCAGAGGUCGCGUAAACUUACAGGCGACGAGGCUAGAAGGGUGACCACAUGAGGAUCACCCAUGU | – | – | 648 nM | 98.8 nM
51 | UGAAAACAUGAGGAUCACCCAUGUAAAAACAUGGGAGGAUAUUGAAAAAAAAAAAAAAAACAAGAAGGCCCAAAAA | – | – | 386 nM | 137 nM
52 | ACAUGAGGAUGAGGAUAUUCAUACAUGAGGAUAGAAGAAGGCAUACAUGAGGAUCACCCAUGUAUACACAUGAGGAUCUCCCAU | 25.5 nM | 30.5 nM | – | –
53 | UUGAAUCGAAACAUGAGGAUCACCCAUGUGUCGUAAUUGACAUAGGAUAUGUAUAUACUUUUAUAAUAGAAGGAUGACGAUACU | – | – | 9.09 nM | 7.94 nM
54 | UAGCCCGGCCAGAAGGGAGCUAUACAUGAGGAUCACCCAUGUCACUGACUCAGGAUAUGGCGCGCUUGGUAUAAGUAUUCAUGG | – | – | 8.36 nM | 5.46 nM
55 | CUGAUGUUAGGAUAUCAGGCGCCCGCCACUGGCAGGGCGCAUGAGAAGGGACAUGAGGAUCACCCAUGUAGUAA | 27.5 nM | 46.1 nM | – | –
